According to ChEMBL document CHEMBL1156176, “Total synthesis, antiprotozoal and cytotoxicity activities of rhuschalcone VI and analogs” (Bioorg Med Chem, 2010):
≈ marks a conversion by molar mass, not a printed value.

How the values were obtained:
Parabodo caudatus [1] = experiment: Antiprotozoal activity against Bodo caudatus at 0.6 mg/ml after 24 hrs by MTT assay; assay type: functional
Summary of the method: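 Bodo caudatus (maintained at 30 °C in cereal grass medium diluted 1:1 with water, fed E. coli DH5α, subcultured every 7–12 days); 10,000 protozoa per well with penicillin/streptomycin/kanamycin, exposed 24 h to 0.6 mg/mL final; CuSO4 at same concentration as positive control, 8% DMSO solvent control. MTT added, 2 h, DMSO-dissolved, A570 viability; triplicates; inhibition vs controls.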

Parabodo caudatus [2] = experiment: Antiprotozoal activity against Bodo caudatus after 48 hrs by MTT assay; assay type: functional
Summary of the method: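 B. caudatus from culture in cereal grass medium diluted 1:1 with water plus E. coli DH5a, kept at 30 °C; adjusted to 1 × 10^5/mL with penicillin, streptomycin and kanamycin added; exposed 48 h to serial dilutions (final 0.0001–1000 µg/mL) at 37 °C/5% CO2; MTT added for 4 h, crystals dissolved in DMSO, A570 read; LC50 from triplicate determinations.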

[3] = Cytotoxicity against BHK cells at 100 ug/ml after 48 hrs by MTT assay; assay type: cell-based, Mesocricetus auratus; settings: hamster; for Activity: bhk, 48 h
Summary of the method: (§1)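 BHK cells (DMEM/F10 1:1, 10% fetal calf serum, penicillin/streptomycin, 37 °C/5% CO2) at 1 × 10^5/mL, adhered overnight, exposed 48 h to serial dilutions (0.0001–100 µg/mL in figure). MTT for 4 h, DMSO solubilisation, A570; survival vs untreated cells; CC50 from triplicate means ± SD.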

Parabodo caudatus [4] = experiment: Antiprotozoal activity against Bodo caudatus hrs by MTT assay; assay type: functional, organism-based; settings: TDE = time-dependent effect
Summary of the method: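 B. caudatus adjusted to 1 × 10^5/mL in growth medium with penicillin/streptomycin/kanamycin, exposed 48 h at 37 °C/5% CO2 to serial dilutions (0.0001–1000 µg/mL final). MTT added for further 4 h, crystals dissolved in DMSO, absorbance 570 nm. LC50 (50% lethal concentration) from mean ± SD of triplicates.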

[5] = Cytotoxicity against BHK cells after 48 hrs by MTT assay; assay type: cell-based, Mesocricetus auratus; settings: hamster; summary of the method: as §1

Compound	Activity (Parabodo caudatus [1]) [%]	LC50 (Parabodo caudatus [2]) [mg/L]	Activity [3]	Activity (Parabodo caudatus [4])	CC50 at 48 h [5] [mg/L]	CC50 at 48 h ([3]; BHK cells) [mg/L]
COc1cc(O)c(C(=O)/C=C/c2ccc(O)cc2)cc1-c1cc(/C=C/C(=O)c2ccc(O)cc2O)ccc1O	75	118 (≈ 226 µM)	Non-toxic	tde	–	–
O=C(/C=C/c1ccc(O)c(-c2cc(C(=O)/C=C/c3ccc(O)cc3)c(O)cc2O)c1)c1ccccc1	75	20.6 (≈ 43 µM)	Non-toxic	tde	–	–
CC(C)=CCc1c(O)ccc(C(=O)/C=C/c2ccc(O)cc2)c1O [ISOBAVACHALCONE]	75	4.36 (≈ 13.4 µM)	–	tde	86.9 (≈ 268 µM)	–
O=C(/C=C/c1ccc(O)c(-c2cc(C(=O)/C=C/c3ccc(O)cc3)c(O)cc2O)c1)c1ccc(O)cc1O [RHUSCHALCONE VI]	75	53.3 (≈ 104 µM)	–	tde	–	97.6 (≈ 191 µM)
